Values after ≈ are worked out from the molar mass of the structure shown. Active and inactive are the calls of the source. The rule behind the calls is not given here.
How the values were obtained:
[1] = system: Mycobacterium tuberculosis; test: Antimycobacterial activity against Mycobacterium tuberculosis H37Ra by microplate Alamar blue assay; type: functional
Outline: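 M. tuberculosis H37Ra tested by microplate Alamar Blue assay. Activity reported as MIC. Isoniazid and kanamycin sulfate were run as reference drugs.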

[2] = system: NCI-H187; test: Cytotoxicity against human NCI-H187 cells by SRB assay; type: functional, cell-based
Outline: (§1)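 Human cell lines were epidermoid carcinoma KB, breast cancer BC1 and small-cell lung cancer NCI-H187. Cytotoxicity was read by the Skehan colorimetric method, and IC50 was reported in µg/mL. Ellipticine served as the reference substance.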

[3] = system: KB; test: Cytotoxicity against human KB cells by SRB assay; type: functional, cell-based; outline: as §1
[4] = system: Plasmodium falciparum; test: Antimalarial activity against multidrug-resistant Plasmodium falciparum K1 assessed as inhibition of [3H]hypoxanthine uptake by microculture radioisotope technique; type: functional, organism-based
Outline: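 In vitro culture of multidrug-resistant P. falciparum K1 parasites (Trager–Jensen method). Growth measured by [3H]-hypoxanthine uptake in a microculture radioisotope format. IC50 taken as the concentration giving 50% reduction in parasite growth. Artemisinin served as the reference standard.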

[5] = Cytotoxicity against human BC1 cells by SRB assay; type: functional, cell-based; outline: as §1
[6] = Plasmodium falciparum, K1, read-out: IC50
[7] = Homo sapiens, NCI-H187, read-out: IC50
[8] = Homo sapiens, BC1, read-out: IC50

SMILES | MIC [1] | IC50 ([2]; nci-h187) | IC50 ([3]; kb) | IC50 [4] | IC50 ([5]; bc1) | IC50 [4, 6] [µg/mL] | IC50 [2, 7] [µg/mL] | IC50 [5, 8] [µg/mL] | IC50 ([3]; Homo sapiens, KB, read-out: IC50) [µg/mL]
C=C(C)[C@H]1COc2c(C)cc3oc4c([C@@H](OC)[C@@H]5OC5(C)C)ccc(O)c4c(=O)c3c2[C@@H]1OC(C)=O | inactive | Not Active | Not Active | Not Active | Not Active |  |  |  | 
C=C(C)[C@H]1COc2c(C)cc3oc4c([C@H](OC)[C@@H]5OC5(C)C)ccc(O)c4c(=O)c3c2[C@@H]1O | inactive | Not Active | Not Active | Not Active | Not Active |  |  |  | 
C[C@@H]1CC[C@H]2[C@@H](C)C(=O)O[C@@H]3O[C@@]4(C)CC[C@@H]1[C@]32OO4 [ARTEMISININ] |  |  |  |  |  | 0.001 (≈ 0.00354 µM) |  |  | 
Cc1c2ccncc2c(C)c2c1[nH]c1ccccc12 [ELLIPTECINE] |  |  |  |  |  |  | 0.26 (≈ 1.06 µM) | 0.32 (≈ 1.3 µM) | 
NNC(=O)c1ccncc1 [ISONIAZID] | 0.04 µg/mL (≈ 0.292 µM) |  |  |  |  |  |  |  | 
NC[C@H]1O[C@H](O[C@H]2[C@H](O)[C@@H](O[C@H]3O[C@H](CO)[C@@H](O)[C@H](N)[C@H]3O)[C@H](N)C[C@@H]2N)[C@H](O)[C@@H](O)[C@@H]1O.O=S(=O)(O)O [KANAMYCIN SULFATE] | 2 µg/mL |  |  |  |  |  |  |  | 
C=C(C(=O)CC)[C@H]1[C@@]2(C)C=C(C)C[C@]1(C)C=C(C)[C@@H]2/C(C)=C\[C@@H]1C=CC(=O)C1 [RUGULOSONE] | 12.5 µg/mL (≈ 33 µM) |  |  |  |  | 1.9 (≈ 5.02 µM) | 1.3 (≈ 3.43 µM) | 1.3 (≈ 3.43 µM) | 2.6 (≈ 6.87 µM)
C=C(C)[C@H]1COc2c(C)cc3oc4c(CC(C)(C)C=O)ccc(O)c4c(=O)c3c2[C@@H]1O [RUGULOXANTHONE A] | inactive | Not Active | Not Active | Not Active | Not Active |  |  |  | 
C=C(C)[C@H]1COc2c(C)cc3oc4c(CC(=O)C(C)C)ccc(O)c4c(=O)c3c2[C@@H]1O [RUGULOXANTHONE B] | inactive | Not Active | Not Active | Not Active | Not Active |  |  |  | 
C=C(C)[C@H](O)Cc1ccc(O)c2c(=O)c3c4c(c(C)cc3oc12)OC[C@H](C(=C)C)[C@H]4O [RUGULOXANTHONE C] | inactive | Not Active | Not Active | Not Active | Not Active |  |  |  | 
C=C(C)[C@H]1COc2c(C)cc3oc4c(CC=C(C)C)ccc(O)c4c(=O)c3c2[C@@H]1O [SHAMIXANTHONE] | inactive | Not Active | Not Active | Not Active | Not Active |  |  |  | 
C=C(C)[C@H]1COc2c(C)cc3oc4c(C[C@H](O)C(C)(C)OCC)ccc(O)c4c(=O)c3c2[C@@H]1O [TAJIXANTHONE ETHANOATE] | inactive | Not Active | Not Active | Not Active | Not Active |  |  |  | 
C=C(C)[C@H]1COc2c(C)cc3oc4c(C[C@H](O)C(C)(C)O)ccc(O)c4c(=O)c3c2[C@@H]1O.O [TAJIXANTHONE HYDRATE] | inactive | Not Active | Not Active | Not Active | Not Active |  |  |  | 
C=C(C)[C@H]1COc2c(C)cc3oc4c(C[C@H](O)C(C)(C)OC)ccc(O)c4c(=O)c3c2[C@@H]1O [TAJIXANTHONE METHANOATE] | inactive | Not Active | Not Active | Not Active | Not Active |  |  |  | 
C=C(C)[C@@H]1COc2c(C)cc3oc4c(C[C@@H]5OC5(C)C)ccc(O)c4c(=O)c3c2[C@H]1O [TAJIXANTHONE] | inactive | Not Active | Not Active | Not Active | Not Active |  |  |  | 
